Source: ChEMBL document CHEMBL4765248, “Design, synthesis, biological evaluation and molecular docking study of novel thieno[3,2-d]pyrimidine derivatives as potent FAK inhibitors” (Eur J Med Chem, 2020)

Legend:
[1] = system: MDA-MB-231; assay: Antiproliferative activity against human MDA-MB-231 cells assessed as inhibition of cell growth measured after 72 hrs by MTT assay; assay type: functional, cell-based; conditions: MDA-MB-231, 72 h
Outline: (§1)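 Cells were seeded at 4000–5000/well and held 24 h at 37 °C in 5% CO2. Compounds were added at the indicated final concentrations and incubated 72 h. MTT was added (5 mg/mL in PBS, stated as final) for 4 h at 37 °C. Formazan was dissolved in DMSO and absorbance read at 490 nm. The 50% growth-inhibitory concentration is the mean of three independent experiments ± SE.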

[2] = biological target: Focal adhesion kinase 1 (Homo sapiens, UniProt Q05397); assay: Inhibition of N-terminal GST-fused human truncated FAK (376 to 1052 residues) expressed in baculovirus expression system using tyrosine kinase peptide as substrate measured after 50 mins in presence of ATP by homogenous time resolved flourescence assay
Sequence of Focal adhesion kinase 1 (Q05397 whole entry, the tested form may be a part): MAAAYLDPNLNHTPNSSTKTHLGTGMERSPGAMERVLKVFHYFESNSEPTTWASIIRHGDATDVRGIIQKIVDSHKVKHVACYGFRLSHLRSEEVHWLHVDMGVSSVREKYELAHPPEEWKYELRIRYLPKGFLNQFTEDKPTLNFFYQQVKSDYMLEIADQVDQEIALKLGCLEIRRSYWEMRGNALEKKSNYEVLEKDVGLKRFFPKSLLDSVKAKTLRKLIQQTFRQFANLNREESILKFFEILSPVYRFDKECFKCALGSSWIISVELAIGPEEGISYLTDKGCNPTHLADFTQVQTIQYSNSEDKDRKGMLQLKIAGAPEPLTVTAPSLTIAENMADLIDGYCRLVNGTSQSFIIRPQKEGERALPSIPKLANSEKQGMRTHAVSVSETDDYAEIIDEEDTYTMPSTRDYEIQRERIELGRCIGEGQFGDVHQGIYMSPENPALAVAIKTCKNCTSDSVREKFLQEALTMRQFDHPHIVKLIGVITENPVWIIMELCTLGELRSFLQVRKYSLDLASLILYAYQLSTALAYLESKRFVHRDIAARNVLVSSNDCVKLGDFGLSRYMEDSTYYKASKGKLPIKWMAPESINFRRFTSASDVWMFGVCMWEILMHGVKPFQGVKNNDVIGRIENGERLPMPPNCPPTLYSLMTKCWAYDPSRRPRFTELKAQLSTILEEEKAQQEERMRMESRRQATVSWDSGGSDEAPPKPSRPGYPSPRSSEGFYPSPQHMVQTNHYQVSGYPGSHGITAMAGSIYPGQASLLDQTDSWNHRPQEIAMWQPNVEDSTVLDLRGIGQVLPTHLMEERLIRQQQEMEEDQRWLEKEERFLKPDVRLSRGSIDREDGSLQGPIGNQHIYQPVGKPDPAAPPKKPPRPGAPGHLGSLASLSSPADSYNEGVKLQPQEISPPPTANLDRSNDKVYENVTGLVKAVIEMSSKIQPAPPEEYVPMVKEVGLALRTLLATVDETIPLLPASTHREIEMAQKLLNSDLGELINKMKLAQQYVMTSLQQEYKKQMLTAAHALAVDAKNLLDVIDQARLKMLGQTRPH

[3] = system: A549; assay: Antiproliferative activity against human A549 cells assessed as inhibition of cell growth measured after 72 hrs by MTT assay; assay type: functional, cell-based; conditions: A549, 72 h; outline: as §1
[4] = system: U-87 MG; assay: Antiproliferative activity against human U-87MG cells assessed as inhibition of cell growth measured after 72 hrs by MTT assay; assay type: functional, cell-based, U-87MG ATCC; outline: as §1
[5] = system: HK-2; assay: Cytotoxicity against human HK2 cells assessed as inhibition of cell proliferation measured after 72 hrs by MTT assay; assay type: cell-based; conditions: HK-2, 72 h; outline: as §1

| Compound | IC50 [1] [nM] | IC50 [2] [nM] | IC50 [3] [nM] | IC50 [4] [nM] | IC50 [5] [nM] |
| --- | --- | --- | --- | --- | --- |
| CCOP(=O)(OCC)C(O)c1ccc(Nc2ncc3scc(-c4ccccc4OC)c3n2)cc1 (centres undefined) | 2640 | 321 | 350 | 1950 | – |
| COP(=O)(Cc1ccc(Nc2ncc3scc(-c4cccc(S(C)(=O)=O)c4)c3n2)cc1)OC | – | 140 | – | – | – |
| COc1ccc(-c2csc3cnc(Nc4ccc(CP(=O)(OC)OC)cc4)nc23)cc1 | – | 1060 | – | – | – |
| COc1ccccc1-c1csc2cnc(Nc3ccc(NC(=O)CN)cc3)nc12 | 2770 | 144 | 1950 | 210 | – |
| CCOP(=O)(Cc1ccc(Nc2ncc3scc(-c4ccccc4OC)c3n2)cc1)NC (centres undefined) | 1210 | 184 | 1730 | 1300 | – |
| CNC(=O)c1ccccc1Nc1nc(Nc2ccc(N3CCOCC3)cc2OC)ncc1Cl | 4060 | – | 1160 | 1670 | – |
| COP(=O)(Cc1ccc(Nc2ncc3scc(-c4cccc(NC(C)=O)c4)c3n2)cc1)OC | – | 377 | – | – | – |
| CCOP(=O)(Cc1ccc(Nc2ncc3scc(-c4ccccc4OC)c3n2)cc1)OCC | 4940 | 157 | 960 | 1300 | – |
| COP(=O)(Cc1ccc(Nc2ncc3scc(-c4cccc(N(C)S(C)(=O)=O)c4)c3n2)cc1)OC | – | 638 | – | – | – |
| CNC(=O)c1cccc(-c2csc3cnc(Nc4ccc(CP(=O)(OC)OC)cc4)nc23)c1 | – | 324 | – | – | – |
| CCOP(=O)(Cc1ccc(Nc2ncc3scc(-c4ccccc4OC)c3n2)cc1)N1CCOCC1 (centres undefined) | 8350 | 351 | 850 | 1220 | – |
| COc1ccccc1-c1csc2cnc(Nc3ccc(NC(=O)[C@@H]4CCCNC4)cc3)nc12 | 410 | 199 | 410 | 360 | – |
| CCOc1cc(C(=O)NC2CCNCC2)ccc1Nc1ncc2scc(-c3ccccc3OC)c2n1 | 4390 | 166 | 5770 | 2030 | – |
| CNC(=O)c1ccc(Nc2ncc3scc(-c4ccccc4OC)c3n2)cc1 | 2120 | 79.3 | 310 | 710 | 710 |
| COc1ccccc1-c1csc2cnc(Nc3ccc(CP(=O)(OC)OC)cc3)nc12 | 7810 | 134 | 1800 | 1710 | – |
| COP(=O)(Cc1ccc(Nc2ncc3scc(-c4cccc(C(C)=O)c4)c3n2)cc1)OC | – | 351 | – | – | – |
| COP(=O)(Cc1ccc(Nc2ncc3scc(-c4ccccc4C(C)=O)c3n2)cc1)OC | – | 1080 | – | – | – |
| COc1ccccc1-c1csc2cnc(Nc3ccc(NC(=O)[C@H]4CCCNC4)cc3)nc12 | 440 | 167 | 500 | 300 | 4890 |

Further lines, with some results ahead:

| IC50 [1] [nM] | IC50 [2] [nM] | IC50 [3] [nM] | IC50 [4] [nM] | Compound | IC50 [5] [nM] |
| --- | --- | --- | --- | --- | --- |
| 560 | 132 | 870 | – | COc1ccccc1-c1csc2cnc(Nc3ccc(C(=O)N[C@H]4CCNC4)c(F)c3)nc12 | – |
| 2240 | 27.2 | 2880 | 6400 | COc1cc(C(=O)NC2CCNCC2)ccc1Nc1ncc2scc(-c3ccccc3OC)c2n1 | 12200 |
| 240 | 25.7 | 870 | 460 | COc1ccccc1-c1csc2cnc(Nc3ccc(C(=O)NC4CCNCC4)c(C)c3)nc12 | 4450 |
| 1160 | 38.2 | 1900 | 3590 | COc1cc(C(=O)NC2CCNCC2)c(F)cc1Nc1ncc2scc(-c3ccccc3OC)c2n1 | 780 |
| 110 | 38.8 | 360 | 650 | COc1ccccc1-c1csc2cnc(Nc3ccc(C(=O)NC4CCNCC4)cc3)nc12 | 11400 |
| 2570 | 24.2 | 5390 | 1480 | COc1ccccc1-c1csc2cnc(Nc3cc(F)c(C(=O)NC4CCNCC4)cc3F)nc12 | – |
| 2890 | 111 | 5050 | – | COc1ccccc1-c1csc2cnc(Nc3ccc(C(=O)NC[C@@H]4CCCNC4)c(F)c3)nc12 | – |
| 1610 | 48.3 | 2750 | 2370 | COc1ccccc1-c1csc2cnc(Nc3ccc(C(=O)NC4CCNCC4)cc3F)nc12 | – |
| 5350 | 118 | 5710 | – | COc1ccccc1-c1csc2cnc(Nc3ccc(C(=O)NC4CCOCC4)c(F)c3)nc12 | – |
| 2750 | 709 | 4110 | 2090 | COc1ccccc1-c1csc2cnc(Nc3ccc(C(=O)NC4CCNCC4)cc3C(F)(F)F)nc12 | – |
| 3240 | 26.5 | 3420 | 250 | COc1ccccc1-c1csc2cnc(Nc3ccc(C(=O)NC4CCNCC4)cc3C)nc12 | – |
| 350 | 47.8 | 660 | – | COc1ccccc1-c1csc2cnc(Nc3ccc(C(=O)NC4CCN(C)CC4)c(F)c3)nc12 | – |
| 260 | 71.3 | 430 | – | COc1ccccc1-c1csc2cnc(Nc3ccc(C(=O)N[C@@H]4CCNC4)c(F)c3)nc12 | – |
| 1530 | 120 | 3410 | – | COc1ccccc1-c1csc2cnc(Nc3ccc(C(=O)NCC4CCNCC4)c(F)c3)nc12 | – |
| 8620 | 149 | 4450 | – | COc1ccccc1-c1csc2cnc(Nc3ccc(C(=O)NC[C@H]4CCCNC4)c(F)c3)nc12 | – |
| 1050 | 57.7 | 450 | 1060 | COc1ccccc1-c1csc2cnc(Nc3ccc(NC(=O)C4CCNCC4)cc3)nc12 | 11700 |
